Measured values taken from ChEMBL document CHEMBL4680135, “Design, synthesis and biological evaluation of indole-2-carboxylic acid derivatives as IDO1/TDO dual inhibitors” (Eur J Med Chem, 2020).
pIC50: −log10 of the molar value.

Experiments:
[1] = molecular target: Tryptophan 2,3-dioxygenase (Homo sapiens, UniProt P48775); test: Inhibition of recombinant human TDO assessed as reduction in kynurenine formation using L-tryptophan as substrate incubated for 45 mins by microplate reader assay
Procedure, shortened: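 Purified recombinant human TDO (0.05 μM) in 100 mM potassium phosphate pH 6.5 with 40 mM neutralized ascorbate, 200 μg/mL catalase, 20 μM methylene blue, L-Trp substrate and compound; 37 °C, 45 min. Stopped with 30% TCA, 65 °C 15 min, then 2% p-dimethylaminobenzaldehyde in acetic acid; absorbance 490 nm; IC50 by curve fitting.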

[2] = molecular target: Indoleamine 2,3-dioxygenase 1 (Homo sapiens, UniProt P14902); test: Inhibition of recombinant human IDO1 assessed as reduction in kynurenine formation using L-tryptophan as substrate incubated for 45 mins by microplate reader assay
Indoleamine 2,3-dioxygenase 1, sequence (P14902 whole entry): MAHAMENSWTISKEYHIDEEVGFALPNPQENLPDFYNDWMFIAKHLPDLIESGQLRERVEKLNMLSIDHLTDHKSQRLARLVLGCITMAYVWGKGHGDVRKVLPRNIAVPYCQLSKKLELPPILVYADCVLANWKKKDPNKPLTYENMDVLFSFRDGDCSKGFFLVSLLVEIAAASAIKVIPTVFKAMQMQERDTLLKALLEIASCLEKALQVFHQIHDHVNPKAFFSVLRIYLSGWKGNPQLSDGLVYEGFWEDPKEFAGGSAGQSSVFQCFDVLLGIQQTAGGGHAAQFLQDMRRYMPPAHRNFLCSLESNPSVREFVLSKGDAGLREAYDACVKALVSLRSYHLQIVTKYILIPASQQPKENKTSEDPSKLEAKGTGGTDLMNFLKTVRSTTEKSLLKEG

Tryptophan 2,3-dioxygenase, sequence (P48775 whole entry): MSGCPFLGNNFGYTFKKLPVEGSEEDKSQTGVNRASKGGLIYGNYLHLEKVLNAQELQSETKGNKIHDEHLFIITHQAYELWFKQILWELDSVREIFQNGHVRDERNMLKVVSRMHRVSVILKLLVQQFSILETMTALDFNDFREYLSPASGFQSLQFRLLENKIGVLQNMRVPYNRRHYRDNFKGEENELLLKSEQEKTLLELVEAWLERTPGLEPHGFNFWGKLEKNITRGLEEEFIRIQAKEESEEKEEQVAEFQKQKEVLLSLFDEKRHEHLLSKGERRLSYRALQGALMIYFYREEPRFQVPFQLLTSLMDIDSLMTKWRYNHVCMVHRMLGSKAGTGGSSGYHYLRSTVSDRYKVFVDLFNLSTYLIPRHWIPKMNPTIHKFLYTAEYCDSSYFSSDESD

| Compound | pIC50 [1] | pIC50 [2] |
| --- | --- | --- |
| CC(=O)Nc1cc(Nc2ccc(F)c(C)c2)c2cc(C(=O)O)[nH]c2c1 | 5.77 | 5.74 |
| CC(=O)Nc1cc(Nc2ccc(C(F)(F)F)cc2)c2cc(C(=O)O)[nH]c2c1 | 4.63 | 4.26 |
| CC(=O)Nc1cc(Nc2ccc(OC(F)(F)F)cc2)c2cc(C(=O)O)[nH]c2c1 | 5.24 | 4.63 |
| COc1ccc(Nc2ccc(F)c3[nH]c(C(=O)O)cc23)cc1Cl |  | < 4.00 |
| O=C(Nc1ccc(F)c(Cl)c1)Nc1ccc(F)c2[nH]c(C(=O)O)cc12 |  | < 4.00 |
| N/C(=N\O)c1cc2c(Nc3ccc(F)c(Cl)c3)ccc(F)c2[nH]1 |  | < 4.00 |
| COc1cc(Cl)cc(Nc2ccc(F)c3[nH]c(C(=O)O)cc23)c1 |  | < 4.00 |
| COc1cc(Nc2cc(NC(C)=O)cc3[nH]c(C(=O)O)cc23)ccc1F | 5.60 | 5.91 |
| CC(=O)Nc1ccc(Nc2ccc(F)c(Cl)c2)c2cc(C(=O)O)[nH]c12 |  | < 4.00 |
| N#Cc1cc(Nc2ccc(F)c(Cl)c2)c2cc(C(=O)O)[nH]c2c1 | < 4.00 | < 4.00 |
| O=C(O)c1cc2c(Nc3cc(Br)ccc3F)ccc(F)c2[nH]1 | 4.38 | 4.55 |
| Cn1c(C(=O)O)cc2c(Nc3ccc(F)c(Cl)c3)ccc(F)c21 |  | < 4.00 |
| COc1cc(Nc2ccc(F)c3[nH]c(C(=O)O)cc23)cc(C(F)(F)F)c1 |  | < 4.00 |
| O=C(O)c1cc2c(Sc3ccc(F)c(Cl)c3)ccc(F)c2[nH]1 |  | < 4.00 |
| CC(=O)Nc1cc(Nc2ccc(F)c(F)c2)c2cc(C(=O)O)[nH]c2c1 | 5.81 | 5.93 |
| CC(=O)Nc1cc(Nc2ccc(OC(F)F)cc2)c2cc(C(=O)O)[nH]c2c1 | 5.26 | 5.50 |
| Fc1ccc(Nc2ccc(F)c3[nH]ccc23)cc1Cl |  | < 4.00 |
| O=C(O)c1cc2c(Nc3ccc(OC(F)(F)F)c(Cl)c3)ccc(F)c2[nH]1 |  | < 4.00 |
| CC(=O)Nc1cc(Nc2ccc(F)c(Cl)c2)c2cc(C(=O)O)sc2c1 |  | < 4.00 |
| CC(=O)Nc1cc(Nc2ccc(F)c(Cl)c2)c2cc(C(=O)O)[nH]c2c1 | 5.07 | 5.08 |
| O=C(O)c1cc2c(Nc3ccc(F)c(Cl)c3)ccc([N+](=O)[O-])c2[nH]1 |  | < 4.00 |
| Cc1cc(Nc2ccc(F)c(Cl)c2)c2cc(C(=O)O)n(C)c2c1 |  | < 4.00 |
| COc1ccc(Nc2ccc(F)c(Cl)c2)c2cc(C(=O)O)[nH]c12 | 4.71 | 4.49 |

| Compound | pIC50 [1] | pIC50 [2] |
| --- | --- | --- |
| CC(=O)Nc1cc(Nc2ccc(F)cc2)c2cc(C(=O)O)[nH]c2c1 | 5.11 | 5.28 |
| N#Cc1ccc(Nc2ccc(F)c(Cl)c2)c2cc(C(=O)O)[nH]c12 |  | < 4.00 |
| O=C(O)c1cc2c(Nc3ccc(Cl)c(Cl)c3)ccc(F)c2[nH]1 |  | < 4.00 |
| O=C(NO)c1cc2c(Nc3ccc(F)c(Cl)c3)ccc(F)c2[nH]1 |  | < 4.00 |
| NC(=O)c1cc2c(Nc3ccc(F)c(Cl)c3)ccc(F)c2[nH]1 |  | < 4.00 |
| CC(=O)Nc1cc(Nc2ccc(F)cn2)c2cc(C(=O)O)[nH]c2c1 | 4.93 | 4.97 |
| CC(=O)Nc1cc(Nc2ccc(F)c(OCC(F)(F)F)c2)c2cc(C(=O)O)[nH]c2c1 | 5.02 | 5.34 |
| O=C(O)c1cc2c(Nc3ccc(C(F)(F)F)c(Cl)c3)ccc(F)c2[nH]1 |  | < 4.00 |
| O=C(O)c1cc2c(Nc3ccc(F)c4[nH]c(C(=O)O)cc34)ccc(F)c2[nH]1 | 5.46 | 5.57 |
| O=C(O)c1cc2c(Nc3ccc(F)c(Cl)c3)cc([N+](=O)[O-])cc2[nH]1 | < 4.00 | < 4.00 |
| O=C(O)c1cc2c(NCc3ccc(F)c(Cl)c3)ccc(F)c2[nH]1 |  | < 4.00 |
| O=C(O)c1cc2c(C(=O)Nc3ccc(F)c(Cl)c3)ccc(F)c2[nH]1 |  | < 4.00 |
| COc1ccc(Nc2cc(NC(C)=O)cc3[nH]c(C(=O)O)cc23)nc1 | 5.28 | 5.33 |
| CC(=O)Nc1cc(Nc2ccc(F)c(Oc3ccccc3)c2)c2cc(C(=O)O)[nH]c2c1 | 5.84 | 5.23 |
| CC(=O)Nc1cc(Nc2cccc3[nH]ncc23)c2cc(C(=O)O)[nH]c2c1 | 5.17 | 5.12 |
| CCCOc1cc(Nc2cc(NC(C)=O)cc3[nH]c(C(=O)O)cc23)ccc1F | 5.35 | 5.83 |
| O=C(O)c1cc2c(Nc3ccc(F)c4[nH]ccc34)ccc(F)c2[nH]1 |  | < 4.00 |
| CC(=O)Nc1cc(Nc2ccc(F)c(OC(F)(F)F)c2)c2cc(C(=O)O)[nH]c2c1 | 5.44 | 5.86 |
| CCNC1=C/C(=N\c2ccc(F)c(Cl)c2)c2cc(C(=O)O)[nH]c2C1=O | 7.60 | 7.74 |
| O[C@H](C[C@H]1c2c(F)cccc2-c2cncn21)[C@H]1CC[C@H](O)CC1 [NAVOXIMOD] | 6.10 |  |
| O=C(O)c1cc2c(Nc3ccc(F)c(OC(F)(F)F)c3)ccc(F)c2[nH]1 | 4.78 | 4.79 |
| CC(=O)Nc1cc(Nc2ccc(F)nc2)c2cc(C(=O)O)[nH]c2c1 | 4.34 | 4.41 |
| COc1cc(Nc2ccc(F)c3[nH]c(C(=O)O)cc23)ccc1F | 4.50 | 4.26 |

| Compound | pIC50 [1] | pIC50 [2] |
| --- | --- | --- |
| N#Cc1cc(Nc2ccc(F)c3[nH]c(C(=O)O)cc23)ccc1F |  | < 4.00 |
| O=C(O)c1cc2c(Nc3ccc(F)c(Cl)c3)cc(F)cc2[nH]1 |  | < 4.00 |
| CC(=O)Nc1cc(Nc2ccc(F)c(OCC3CC3)c2)c2cc(C(=O)O)[nH]c2c1 | 5.39 | 5.51 |
| O=C(O)c1cc2c(Nc3ccc(F)c(Br)c3)ccc(F)c2[nH]1 | 4.98 | 5.00 |
| COc1cc(Nc2ccc(F)c(Cl)c2)c2cc(C(=O)O)[nH]c2c1 |  | < 4.00 |
| CC(=O)Nc1cc(Nc2ccc(F)c(-c3ccsc3)c2)c2cc(C(=O)O)[nH]c2c1 | 5.60 | 5.41 |
| COc1ccc(Nc2cc(NC(C)=O)cc3[nH]c(C(=O)O)cc23)cc1 | 5.52 | 5.77 |
| N#Cc1cc2c(Nc3ccc(F)c(Cl)c3)ccc(F)c2[nH]1 |  | < 4.00 |
| O=C(O)c1cc2c(Nc3ccc(F)c(Cl)c3)ccc(F)c2[nH]1 | 4.00 | 4.39 |
| CCNc1cc(Nc2ccc(F)c(Cl)c2)c2cc(C(=O)O)[nH]c2c1 | 5.45 | 5.76 |
| CC(=O)Nc1cc(Nc2ccc(F)c(C3CC3)c2)c2cc(C(=O)O)[nH]c2c1 | 5.26 | 5.53 |
| CCOc1cc(Nc2cc(NC(C)=O)cc3[nH]c(C(=O)O)cc23)ccc1F | 5.29 | 5.66 |
| O=C(O)c1cc2c(Nc3ccc(F)c(F)c3)ccc(F)c2[nH]1 |  | < 4.00 |
| Cc1ccc(Nc2ccc(F)c(Cl)c2)c2cc(C(=O)O)[nH]c12 |  | < 4.00 |
| O=C(Nc1ccc(F)c2[nH]c(C(=O)O)cc12)c1ccc(F)c(Cl)c1 |  | < 4.00 |
| O=C(O)c1cc2c(Nc3ccc(F)c(Cl)c3)ccc(Cl)c2[nH]1 |  | < 4.00 |
| OCc1cc2c(Nc3ccc(F)c(Cl)c3)ccc(F)c2[nH]1 |  | < 4.00 |
| O=C(O)c1cc2c(Nc3ccc(F)c(Cl)c3)cc(Cl)cc2[nH]1 |  | < 4.00 |
| O=C(Cc1ccc(F)c(Cl)c1)Nc1ccc(F)c2[nH]c(C(=O)O)cc12 |  | < 4.00 |
| Cc1cc2c(Nc3ccc(F)c(Cl)c3)ccc(F)c2[nH]1 |  | < 4.00 |
| O=C(O)c1cc2c(Nc3ccc(F)c(Cl)c3)cccc2[nH]1 |  | < 4.00 |
| O=C(O)c1cc2c(Nc3cccc4[nH]ccc34)ccc(F)c2[nH]1 |  | < 4.00 |
| COc1ccc(C(=O)O)c(Nc2ccc(F)c3[nH]c(C(=O)O)cc23)c1 |  | < 4.00 |
